Converted amounts (≈) assume the structure as drawn. Square brackets hold non-standard residues; d marks the D form. Peptide text beside a SMILES is read from it. * marks the point of attachment. Phe(4-tBu) = CC(C)(C)c1ccc(C[C@H](N)C(=O)O)cc1; Bip = N[C@@H](Cc1ccc(-c2ccccc2)cc1)C(=O)O; tBuAla = CC(C)(C)C[C@H](N)C(=O)O; Cha = N[C@@H](CC1CCCCC1)C(=O)O; Tle = CC(C)(C)[C@H](N)C(=O)O; NHBn = c1ccc(CN*)cc1; OBn = c1ccc(CO*)cc1
Key:
Staphylococcus aureus = assay: Minimum inhibitory concentration against Staphylococcus aureus; format: functional
Summary of the method: (§1)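 E. coli ATCC 25922 or S. aureus ATCC 25923 grown to exponential phase in 2% Bacto Peptone water. Standard broth microdilution, inoculum 2 × 10^6 cfu/mL, in 1% Bacto Peptone water, overnight incubation at 37 °C. MIC read after incubation. Each peptide run in parallel from at least three independent dilutions, with gentamicin as internal standard.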

Escherichia coli = assay: Minimum inhibitory concentration against Escherichia coli; format: functional; summary of the method: as §1

Row | Structure (SMILES) | MIC (Staphylococcus aureus) | MIC (Escherichia coli)
1 | CC(C)(C)C[C@H](N)C(=O)N[C@@H](CCCN=C(N)N)C(=O)OCc1ccccc1 (H-[tBuAla]-Arg-OBn) | > 300 µg/mL | > 300 µg/mL
2 | CC(C)(C)[C@H](N)C(=O)N[C@@H](CCCN=C(N)N)C(=O)OCc1ccccc1 (H-[Tle]-Arg-OBn) | > 300 µg/mL | > 300 µg/mL
3 | NCCCC[C@H](N)C(=O)N[C@H](Cc1c[nH]c2ccccc12)C(=O)OCc1ccccc1 (H-Lys-[dW]-OBn) | 50 µg/mL (≈ 118 µM) | > 200 µg/mL
4 | NCCCC[C@H](N)CN[C@@H](Cc1c[nH]c2ccccc12)C(=O)OCc1ccccc1 | 150 µg/mL (≈ 367 µM) | > 300 µg/mL
5 | NCCCC[C@H](N)C(=O)N[C@@H](Cc1c[nH]c2ccccc12)C(=O)OCc1ccccc1 (H-Lys-Trp-OBn) | 75 µg/mL (≈ 178 µM) | > 200 µg/mL
6 | COC(=O)[C@H](CCCN=C(N)N)NC(=O)[C@@H](N)Cc1ccc(C(C)(C)C)cc1 (H-[Phe(4-tBu)]-Arg-OMe) | > 300 µg/mL | > 300 µg/mL
7 | NC(N)=NCCC[C@H](NC(=O)[C@@H](N)CC1CCCCC1)C(=O)OCc1ccccc1 (H-[Cha]-Arg-OBn) | 100 µg/mL (≈ 239 µM) | > 300 µg/mL
8 | CC(C)(C)c1cc(C(C)(C)C)c2[nH]c(C(C)(C)C)c(C[C@H](N)C(=O)N[C@@H](CCCNC(=N)N)C(N)=O)c2c1 | 15 µg/mL (≈ 28.4 µM) | > 150 µg/mL
9 | COC(=O)[C@H](CCCN=C(N)N)NC(=O)[C@@H](N)Cc1ccc(-c2ccccc2)cc1 (H-[Bip]-Arg-OMe) | 150 µg/mL (≈ 365 µM) | > 300 µg/mL
10 | NC(N)=NCCC[C@H](NC(=O)[C@@H](N)Cc1c[nH]c2ccccc12)C(=O)NCc1ccccc1 (H-Trp-Arg-NHBn) | 100 µg/mL (≈ 222 µM) | > 300 µg/mL
11 | C[C@H](N)C(=O)N[C@@H](CCCN=C(N)N)C(=O)OCc1ccc(-c2ccccc2)cc1 | 100 µg/mL (≈ 243 µM) | 300 µg/mL (≈ 729 µM)

Further compounds by falling MIC (Staphylococcus aureus), results first:

Row | MIC (Staphylococcus aureus) | MIC (Escherichia coli) | Structure (SMILES)
12 | 25 µg/mL (≈ 53.5 µM) | 200 µg/mL (≈ 428 µM) | CC(C)(C)c1ccc(C[C@H](N)C(=O)N[C@@H](CCCN=C(N)N)C(=O)OCc2ccccc2)cc1 (H-[Phe(4-tBu)]-Arg-OBn)
13 | 20 µg/mL (≈ 39.2 µM) | 150 µg/mL (≈ 294 µM) | NC(N)=NCCC[C@H](NC(=O)[C@@H](N)Cc1c2ccccc2cc2ccccc12)C(=O)NCc1ccccc1
14 | 15 µg/mL (≈ 30.8 µM) | > 50 µg/mL | NC(N)=NCCC[C@H](NC(=O)[C@@H](N)Cc1ccc(-c2ccccc2)cc1)C(=O)NCc1ccccc1 (H-[Bip]-Arg-NHBn)
15 | 12.5 µg/mL (≈ 25.6 µM) | 100 µg/mL (≈ 205 µM) | NC(N)=NCCC[C@H](NC(=O)[C@@H](N)Cc1ccccc1)C(=O)OCc1ccc(-c2ccccc2)cc1
16 | 7.5 µg/mL (≈ 13.2 µM) | 50 µg/mL (≈ 87.7 µM) | CC(C)NC(=O)[C@H](CCCN=C(N)N)NC(=O)[C@@H](N)Cc1c(C(C)(C)C)[nH]c2c(C(C)(C)C)cc(C(C)(C)C)cc12
17 | 5 µg/mL (≈ 9.21 µM) | 30 µg/mL (≈ 55.3 µM) | COC(=O)[C@H](CCCNC(=N)N)NC(=O)[C@@H](N)Cc1c(C(C)(C)C)[nH]c2c(C(C)(C)C)cc(C(C)(C)C)cc12
18 | 5 µg/mL (≈ 10.3 µM) | 150 µg/mL (≈ 308 µM) | NC(N)=NCCC[C@H](NC(=O)[C@@H](N)Cc1ccc(-c2ccccc2)cc1)C(=O)OCc1ccccc1 (H-[Bip]-Arg-OBn)
19 | 5 µg/mL (≈ 8.87 µM) | 50 µg/mL (≈ 88.7 µM) | NC(N)=NCCC[C@H](NC(=O)[C@@H](N)Cc1ccc(-c2ccccc2)cc1)C(=O)OCc1ccc(-c2ccccc2)cc1
20 | 2.5 µg/mL (≈ 4.05 µM) | 10 µg/mL (≈ 16.2 µM) | CC(C)(C)c1cc(C(C)(C)C)c2[nH]c(C(C)(C)C)c(C[C@H](N)C(=O)N[C@@H](CCCNC(=N)N)C(=O)NCc3ccccc3)c2c1
